Converted amounts (≈) assume the structure as drawn.
Assays:
Type in all cases: functional
Saccharomyces cerevisiae = test: Antifungal activity against Saccharomyces cerevisiae ATCC 26.01
In short: (§1)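 Bioautographic assay, with the minimal inhibitory concentration (MIC) estimated from it.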

Candida albicans = test: Antifungal activity against Candida albicans ATCC 10231
In short: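 Bioautographic assay against Candida albicans CIP 4872 (also listed as ATCC 10231 and NIH 3147), with the minimal inhibitory concentration (MIC) estimated.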

Aspergillus fumigatus = test: Antifungal activity against Aspergillus fumigatus 04-486; in short: as §1
Cryptococcus neoformans = test: Antifungal activity against Cryptococcus neoformans H99; in short: as §1
[1] = test system: Trichophyton mentagrophytes; test: Antifungal activity against Trichophyton mentagrophytes var. interdigitale CPCM 06.99; in short: as §1

SMILES	MIC (Saccharomyces cerevisiae; read-out: MIC) [µM]	MIC (Candida albicans; read-out: MIC) [µM]	MIC (Aspergillus fumigatus) [µM]	MIC (Cryptococcus neoformans; var grubii H99, read-out: MIC) [µM]	MIC [1] [µM]	MIC (Saccharomyces cerevisiae) [µM]	MIC (Candida albicans) [µM]	MIC (Cryptococcus neoformans; var grubii H99) [µM]
COc1c2c(c3ccc(=O)oc3c1/C=C\C(C)(C)O)OC(C)(C)C=C2	> 200	146 (≈ 50 µg/mL)	> 200	> 200				
O=c1ccc2c3c(cc[n+]2CCBr)c2ccccc2n13	7.7	> 200	> 200	> 200	> 200			
CC(=O)N1CCN(c2ccc(OCC3COC(Cn4ccnc4)(c4ccc(Cl)cc4Cl)O3)cc2)CC1 (centres undefined) [KETOCONAZOLE]	5.9 (≈ 3.14 µg/mL)	2.9 (≈ 1.54 µg/mL)	94.2 (≈ 50.1 µg/mL)	5.9 (≈ 3.14 µg/mL)	23.5 (≈ 12.5 µg/mL)			
Nc1cc(=O)n2c3ccccc3c3ccnc1c32	53.2 (≈ 12.5 µg/mL)	53.2 (≈ 12.5 µg/mL)	> 200	106 (≈ 24.9 µg/mL)	106 (≈ 24.9 µg/mL)			
CCCC[n+]1ccc2c3ccccc3n3c(=O)ccc1c23	124	124	> 200	> 200	> 200			
Cc1cc2c3ccccc3n3c(=O)ccc(n1)c23						> 200	> 200	> 200
COc1cc2nccc3c4ccccc4n(c1=O)c23 [5-METHOXYCANTHINONE]	50 (≈ 12.5 µg/mL)	> 200	50 (≈ 12.5 µg/mL)	50 (≈ 12.5 µg/mL)	6.3 (≈ 1.58 µg/mL)			
COc1c2c(c3ccc(=O)oc3c1/C=C/C(C)(C)O)OC(C)(C)C=C2 [AVICENNOL]	> 200	146 (≈ 50 µg/mL)	> 200	> 200				
COc1ccc2c(c1)c1ccnc3ccc(=O)n2c31	50 (≈ 12.5 µg/mL)	100 (≈ 25 µg/mL)	> 200	200 (≈ 50.1 µg/mL)	> 200			
O=c1ccc2nccc3c4ccc(F)cc4n1c23						13.1 (≈ 3.12 µg/mL)	13.1 (≈ 3.12 µg/mL)	13.1 (≈ 3.12 µg/mL)
O=c1ccc2c3c(cc[n+]2[O-])c2ccccc2n13	53 (≈ 12.5 µg/mL)	> 200	> 200	> 200	> 200			
O=c1ccc2nccc3c4ccccc4n1c23 [CANTHIN-6-ONE]	14.2 (≈ 3.13 µg/mL)	56.8 (≈ 12.5 µg/mL)	14.2 (≈ 3.13 µg/mL)	14.2 (≈ 3.13 µg/mL)	7.1 (≈ 1.56 µg/mL)			

From ChEMBL document CHEMBL1158823, “Extraction, hemisynthesis, and synthesis of canthin-6-one analogues. Evaluation of their antifungal activities” (2005)
